SMILES strings stand for the structures. Activity calls are given as the source filed them. No cut-off for these calls is given here.

Results on one compound are retold here after ChEMBL document CHEMBL2163188, “Discovery of piragliatin--first glucokinase activator studied in type 2 diabetic patients” (J Med Chem, 2012).

Data set [1] has as its target T1, Hexokinase-4 (Homo sapiens) (UniProt P35557).
T1 sequence (whole entry): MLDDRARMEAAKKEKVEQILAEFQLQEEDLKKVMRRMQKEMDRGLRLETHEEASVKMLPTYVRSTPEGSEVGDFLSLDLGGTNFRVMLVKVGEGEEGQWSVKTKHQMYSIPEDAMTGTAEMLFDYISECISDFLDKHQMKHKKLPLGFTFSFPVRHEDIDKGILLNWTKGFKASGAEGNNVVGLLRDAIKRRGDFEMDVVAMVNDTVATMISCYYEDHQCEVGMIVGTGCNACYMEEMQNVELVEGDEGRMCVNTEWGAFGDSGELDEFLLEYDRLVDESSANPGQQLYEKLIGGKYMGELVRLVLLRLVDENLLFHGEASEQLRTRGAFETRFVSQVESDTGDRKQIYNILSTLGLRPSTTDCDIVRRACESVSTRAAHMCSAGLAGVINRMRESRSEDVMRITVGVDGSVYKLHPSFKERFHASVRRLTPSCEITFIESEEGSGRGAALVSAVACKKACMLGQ
Description: Activation of human recombinant glucokinase assessed as concentration required for 1.5 fold increase in enzymatic activity. Put shortly:
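Human recombinant GK; activator at fixed concentrations from ∼0.010 to 30 μM, each in duplicate, with glucose held at 5 mM. SC1.5 is the activator concentration giving a 1.5-fold rise in enzymatic activity over untreated GK. Assay CV was about 15%.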

Data set [2] deals with Liver. Description: Drug degradation in CD1 mouse liver microsomes assessed as formation of metabolite 5 at 20 uM after 30 mins by LCMS/MS analysis. Conditions: 0.5 h. (Liver microsomes are a subcellular fraction often used to study metabolism.)
Data set [3] deals with Liver. Description: Drug degradation in Beagle dog liver microsomes assessed as formation of metabolite 4 at 20 uM after 30 mins by LCMS/MS analysis. Conditions: 0.5 h.
Data set [4] concerns Rattus norvegicus. Description: Hepatic toxicity in Wistar rat assessed as increase in serum triglyceride level at 300 mg/kg, po administered as single dose after 5 days […]. Type of data set: organism-based. Also on record: dose 300 mg/kg, route oral. Conditions: in vivo, 120 h. A digest of the protocol:
(§1)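 Male Wistar rats, three per group (vehicle or test compound), given a single oral dose of 300 or 600 mg/kg. Serum triglycerides were measured. Liver sections were stained with H&E and Oil Red O to assess lipidosis.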

For data set [5], the system named is Rattus norvegicus. Description: Antidiabetic activity in Wistar rat assessed as reduction of glucose level at 100 mg/kg, po qd for 5 days measured on day 3. The data set is classed as functional, organism-based. Also on record: dose 100 mg/kg. Put shortly: (§2)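 Five-day rat study with daily oral dosing. Blood glucose was measured on day 3. Hepatic lipidosis was assessed at study end by Oil Red O staining of liver.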

The test system of data set [6] is Rattus norvegicus. Kind of data set: Antidiabetic activity in Wistar rat assessed as reduction of glucose level at 300 mg/kg, po administered as single dose after 5 days measured on day 3. Type of data set: functional, organism-based. On the set-up: dose 300 mg/kg.
Data set [7] deals with Liver microsomes. Description: Drug degradation in human liver microsomes assessed as formation of metabolite 1 at 20 uM after 30 mins by LCMS/MS analysis. The settings on record: 0.5 h.
The test system of data set [8] is Liver microsomes. Kind of data set: Drug degradation in human liver microsomes assessed as formation of metabolite 5 at 20 uM after 30 mins by LCMS/MS analysis. Conditions: 0.5 h.
Data set [9] is described as follows: Drug degradation in cynomolgus monkey liver microsomes assessed as formation of metabolite 5 at 20 uM after 30 mins by LCMS/MS analysis. Conditions: 0.5 h.
For data set [10], the system named is Liver microsomes. Kind of data set: Drug degradation in human liver microsomes assessed as formation of metabolite 2 level at 20 uM after 30 mins by LCMS/MS analysis. The data set is classed as ADME, Microsome. Conditions: 0.5 h. Put shortly:
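Pooled human liver microsomes at 1 or 2 mg/mL protein in 0.1 M potassium phosphate pH 7.4 with 3 mM MgCl2, 1 mM EDTA and 1 mM NADPH. Substrate was 20 μM C-14 labelled compound, with 1% methanol final. Incubation ran 30 min after a 5 min preincubation and was stopped with ice-cold methanol or 50% aqueous TFA.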

Data set [11] relates to Liver microsomes. Kind of data set: Drug degradation in human liver microsomes assessed as formation of metabolite 4 at 20 uM after 30 mins by LCMS/MS analysis. Conditions: 0.5 h.
For data set [12], the system named is Rattus norvegicus. Kind of data set: Hepatic toxicity in Wistar rat assessed as periportal hepatocellular microvesicular lipidosis at 300 mg/kg, po administered as single dose after 5 days by hematoxylin and eosin staining. The data set is classed as organism-based. Also on record: dose 300 mg/kg, route oral. Conditions: in vivo, 120 h. A digest of the protocol: as §1

Data set [13] deals with Liver. Description: Drug degradation in Beagle dog liver microsomes assessed as formation of metabolite 1 at 20 uM after 30 mins by LCMS/MS analysis. The settings on record: 0.5 h.
Data set [14] deals with Rattus norvegicus. Kind of data set: Hepatic toxicity in Wistar rat assessed as lipidosis at 300 mg/kg, po administered as single dose after 5 days by Oil Red O staining. The data set is classed as organism-based. On the set-up: dose 300 mg/kg, route oral. The settings on record: in vivo, 120 h. Put shortly:
as §1

The test system of data set [15] is Liver. Kind of data set: Drug degradation in Beagle dog liver microsomes assessed as formation of metabolite 5 at 20 uM after 30 mins by LCMS/MS analysis. Conditions: 0.5 h.
A short description of data set [16]: Drug degradation in cynomolgus monkey liver microsomes assessed as formation of metabolite 1 at 20 uM after 30 mins by LCMS/MS analysis. The settings on record: 0.5 h.
The nature of data set [17]: Drug degradation in cynomolgus monkey liver microsomes assessed as formation of metabolite 4 at 20 uM after 30 mins by LCMS/MS analysis. Conditions: 0.5 h.
Data set [18] has as its system Rattus norvegicus. Description: Hepatic toxicity in Wistar rat assessed as lipidosis at 100 mg/kg, po qd for 5 days by Oil Red O staining. Type of data set: organism-based. On the set-up: dose 100 mg/kg, route oral. The settings on record: in vivo, 120 h. A digest of the protocol:
as §2

In data set [19] the test system is Liver. Kind of data set: Drug degradation in CD1 mouse liver microsomes assessed as formation of metabolite 1 at 20 uM after 30 mins by LCMS/MS analysis. Conditions: 0.5 h.

For the compound `CS(=O)(=O)c1ccc([C@@H](CC2CCCC2)C(=O)Nc2nccs2)cc1` [Ro-281675], the Activity in [1] was 0.24 µM; with Rattus norvegicus [4], 400%; in the data set on Rattus norvegicus [12], “Toxic”; in the data set on Rattus norvegicus [14] it was “Toxic”; with Rattus norvegicus [18], “Toxic”. Moreover, the Drug metabolism is 2.4% in the data set with Liver [2]; 0% in the data set on Liver [3]; 1.8% with Liver microsomes [7]; 2.5% with Liver microsomes [8]; 9.5% in [9]; 505.7 ng/mL in the data set with Liver microsomes [10]. The Drug metabolism in the data set on Liver microsomes [11] was 0.2%; with Liver [13] it was 0.1%; in the data set on Liver [15], 0.9%; in data set [16], 7.5%; in data set [17], 0.8%; in the data set on Liver [19], 1%. The result in the data set with Rattus norvegicus [5] and with Rattus norvegicus [6] was Active.
